Assay outcomes: PubChem, Johns Hopkins Ion Channel Center
KCNQ1 block: blocks the human KCNQ1 potassium channel; CHO-K1 KCNQ1, FluxOR thallium flux fluorescence; hits give high values; hit rate 1.3% among 310,000; B-score at 10 µM; P51787; AID 2642;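 active = compounds whose thallium flux B-score, printed positive for inhibition, exceeds three library SD while starting fluorescence stays within three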;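 note: channel opened by potassium depolarization with thallium stimulus after 20 min compound exposure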
KCNK3 block: human KCNK3 channel inhibition, primary screen; hit rate 0.84% among 340,000; CHO-KCNK3 thallium flux, FluxOR fluorescence; hits give low values; B-score at 10 µM; O14649;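 active = B-score under library mean minus 4 SD, starting fluorescence ratio at most library mean plus 5 SD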;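 note: more negative B-score means stronger inhibition of thallium flux through KCNK3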
KCNQ1 act: potentiators or activators of human KCNQ1 potassium channel. P51787. hit rate 0.35% among 310,000. B-score at 10 µM. CHO-K1 KCNQ1, thallium flux FluxOR fluorescence; hits give high values;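 active = fluorescence ratio B-score, a plate-corrected score, at least three library SD, with initial intensity B-score within 5 SD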
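Assay system: stable KCNQ1 CHO-K1 line; medium: assay buffer, equal DMSO in all wells; timing: 90 min dye loading and 20 min compound exposure, both at room temperature; technique: kinetic FluxOR thallium fluorescence, 10-s 1-Hz baseline, 110-s post-stimulus read; read-out basis: B score of baseline-normalized fluorescence ratio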
hERG protect: shields human hERG channel from block by proarrhythmic agents | Q12809 | CHO-hERG, FluxOR thallium flux, dofetilide IC70 present | activation (rescue from dofetilide block), less the hit threshold, % at 10 µM | hit rate 0.51% among 310,000 | AID 1511;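 active = activation above the mean of controls blocked by dofetilide plus 5 SD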;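 note: thallium influx through hERG after potassium depolarization seen as dye fluorescence rise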
Kir21 block: Kir2.1 (mouse) channel inhibition. P35561. hit rate 0.85% among 310,000. B-score at 10 µM. AID 1672. HEK293-Kir2.1, FluxOR thallium flux fluorescence; hits give low values;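 active = fluorescence ratio B-score at or below minus 3 SD of library scores, with starting-brightness B-score within 2 SD, cut at about -4.2 in these data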;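 note: channel flux triggered by added potassium and thallium sulfate stimulus; B-score of peak minus minimum fluorescence over baseline after thallium stimulus; more negative B-score means stronger Kir2.1 block with less thallium influx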
Target sequence (P35561 whole entry, looked up): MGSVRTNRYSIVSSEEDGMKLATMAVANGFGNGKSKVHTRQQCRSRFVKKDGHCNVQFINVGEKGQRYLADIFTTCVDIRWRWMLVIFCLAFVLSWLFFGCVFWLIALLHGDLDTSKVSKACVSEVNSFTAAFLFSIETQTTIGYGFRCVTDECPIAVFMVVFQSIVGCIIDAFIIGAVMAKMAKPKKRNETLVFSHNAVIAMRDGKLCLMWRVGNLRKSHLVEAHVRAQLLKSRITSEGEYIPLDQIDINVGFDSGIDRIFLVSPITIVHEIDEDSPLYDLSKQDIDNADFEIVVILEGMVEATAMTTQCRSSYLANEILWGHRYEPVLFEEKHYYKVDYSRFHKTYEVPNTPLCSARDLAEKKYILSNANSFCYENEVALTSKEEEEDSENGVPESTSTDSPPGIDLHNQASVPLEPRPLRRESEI
KCNK9 block: blocks the human KCNK9 two-pore domain potassium channel. HEK293 KCNK9, FluxOR thallium flux fluorescence; hits give low values. B-score at 10 µM. hit rate 1.2% among 310,000. AID 488922;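 active = ratio B-score over 3 SD below the library mean, with starting fluorescence within 5 SD of its mean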;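 note: negative B-score means less thallium flux so channel inhibition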
KCNK9 inh conf: confirmation of human KCNK9 potassium channel inhibitors. shares compounds with KCNK9 block. inhibition, % at 10 µM. hit rate 43% among 4,900. HEK293 KCNK9 cells, FluxOR thallium flux fluorescence;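 active = thallium signal inhibited by more than 5 SD of the compound-free buffer control wells, on both duplicate plates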;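 note: 0% = assay buffer control wells without compound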
Kir21 sel: selectivity of KCNK9 modulators against mouse Kir2.1; shares compounds with KCNK9 block; hit rate 4% among 4,900; Kir2.1 cells, FluxOR thallium flux fluorescence; inhibition, % at 10 µM;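 active = thallium signal drop more than 5 SD beyond the mean of the no-compound control wells, seen in both duplicate plates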;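 note: signal is fluorescence rise after thallium addition divided by baseline fluorescence; plate controls were assay buffer only for no effect and full block by chlorpromazine control for full effect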
HEK293 Tl ctr: second check of KCNK9 modulator effects in non-induced HEK293 cells. hit rate 40% among 4,900. FluxOR thallium flux. AID 492997. shares compounds with KCNK9 block. inhibition, % at 10 µM;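 active = thallium signal drop beyond 5 SD of the untreated control mean, on both duplicate plates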;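 note: plate controls were buffer only IC0 wells for no effect and SID17386958 at its maximal inhibitory level for full effect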
An asterisk follows results filed as active; i = inactive; . = no result given. This is a sample that favours compounds with a hit; in the whole collection about 3.7% have one here.

SMILES	KCNQ1 block	KCNK3 block	KCNQ1 act	hERG protect	Kir21 block	KCNK9 block	KCNK9 inh conf	Kir21 sel	HEK293 Tl ctr
Cn1c2ccccc2c2cc(/C=C(\NC(=O)c3ccccc3)C(=O)O)ccc21	i	i	i	-4	2	i	.	.	.
CCc1noc(C)c1C(=O)OC(C)C(=O)Nc1ccc(Cl)cn1 (centres undefined)	.	i	.	.	.	.	.	.	.
O=C(O)C(c1ccccc1)N1C(=O)/C(=C\c2ccc(-c3ccccc3Cl)o2)SC1=S (centres undefined)	i	i	i	-12	3.8	i	i	i	i
COc1ccc(Nc2ccc(Cl)nn2)cc1	i	i	i	-5	1	i	.	.	.
CCn1c(/C=C/c2ccc(O)cc2)nc2ccccc2c1=O	i	i	i	-8	-0.9	i	.	.	.
Cn1nc(C(F)(F)F)c(/C=N/OC(=O)c2ccccc2Cl)c1SCc1ccccc1Cl	i	i	i	-14	1.1	-10*	44%*	i	36%*
CC(C)(C)C1CCc2c(C(=O)NNC(=O)CCC(=O)O)csc2C1 (centres undefined)	i	i	i	-6	-0.59	i	.	.	.
CCn1c(N2CCN(S(=O)(=O)c3ccc(Cl)cc3)CC2)nc2ccccc21	i	i	i	5.8*	-0.11	i	i	i	i
CCn1c(SCC(=O)N(Cc2ccccc2)C2CCS(=O)(=O)C2)nc2ccccc2c1=O (centres undefined)	i	i	i	-3	0.83	i	.	.	.
COc1ccc(C(=O)NNC(=S)NC(=O)c2ccc(OC)cc2)cc1	i	i	i	-9	-1.1	i	.	.	.
COc1ccc(NC(=O)c2ccco2)cc1S(=O)(=O)N1CCCCC1	i	i	i	-6	0.01	i	i	i	i
COC(=O)[C@@]1(Cc2ccc(F)cc2)[C@H]2c3cc(C(=O)N(C)C)n(Cc4ccc(OC)c(OC)c4)c3C[C@H]2CN1C(=O)c1ccccc1	i	.	i	-9	0.47	i	.	.	.
COc1ccc(Sc2nnc(Cc3ccccc3)c3ccccc23)cc1	i	i	i	-7	0.06	-15*	i	i	27%*
CC(C)[C@H]1COCCS(=O)(=O)N1Cc1ccccc1-c1ccc(F)cc1	.	i	.	.	.	.	.	.	.
Cc1cc(C(c2cc(C)c(N)c(C)c2)c2ccco2)cc(C)c1N	i	i	i	-12	-2.6	i	.	.	.
Cc1ccc(NC(=O)CSCC(=O)OCc2cc(=O)oc3cc(O)ccc23)c(C)c1	i	i	i	-15	0.65	i	.	.	.
Cc1ccc(SCCNC(=O)c2ccc([N+](=O)[O-])c(C)c2)cc1	i	i	i	-7	-2	i	i	i	i
CC(=O)N/C(=C/c1ccc2c(c1)OCO2)C(=O)Nc1ccccc1	i	i	i	-3	0	i	.	.	.
O=C(Nc1ccc(Br)cc1)C1CCN(C(=O)c2ccc(F)cc2)CC1	i	i	i	-5	-0.85	i	i	i	i
Cc1nc(C#N)c(NCc2ccc3c(c2)OCO3)o1	i	i	i	-8	1.8	i	.	.	.
O=C(Nc1cccc(-c2nc3cccnc3s2)c1)c1ccco1	i	i	i	-14	-0.67	i	.	.	.
CCOc1ccc(S(=O)(=O)N=C(c2ccccc2)N2CCOCC2)cc1	.	i	.	.	.	.	.	.	.
